# ABHD5-PLIN5 inh = blocks binding of human ABHD5 to perilipin-5; Q00G26+Q8WTS1; Split G. princeps luciferase complementation, luminescence, 4 h; inhibition, % at 4 µM; 360,000 tested, 0.78% active;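 active = inhibition above the mean inhibition across every tested compound plus 3 SD, cut at about 22% in these data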;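 also: 0% = DMSO only wells and the 100% control is not disclosed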
# Dynein transport = dynein cargo transport inhibition | 3617.4 mouse cells, GR-EGFP nuclear translocation imaging; test concentration mostly 20 µM; stimulated with dexamethasone, 1 µM; active compounds read low | AID 1381 | z-score, hits read low | 220,000 tested, 0.47% active;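 active = plate z-score of nuclear minus cytoplasmic receptor signal below a set negative limit, without overly bright fluorescence or cell loss, cut at about -3.5 in these data, passing the limit was not always enough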;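 also: z-score of nuclear minus cytoplasmic ring GR-EGFP intensity difference per well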
#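 Buffer or medium: tet-free, stripped-serum medium; reagent: dexamethasone at 1.0 µM final, 30 min; incubation: 48 h induction, 1 h compound, 30 min dex at 37 °C; measured by: formaldehyde fixation, Hoechst nuclear stain, 10x automated fluorescence imaging; read-out: nuclear-to-cytoplasmic GR-EGFP distribution per well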
# Beta2AR agonist = agonists of human beta-2 adrenergic receptor inducing internalization. Am2.2-beta2AR cells, FAP receptor internalization, flow cytometry. 340,000 tested, 0.43% active. P07550. response, % (no concentration beside the values);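 active = response above a set limit, near 3 SD of response in nonfluorescent compounds, cut at about 42% in these data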
# TLR4 MyD88 comp = TLR4-MyD88 interaction inhibition in cells; inhibition, % at 8.4 µM; AID 861; HeLa CL3-4 TLR4/MyD88 BLA complementation, FRET ratio; 200,000 tested, 0.18% active; O00206+Q99836; in the data active = inhibition above about 25%;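 also: 0% = vehicle and 100% = reference inhibitor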
# NOD2 RIPK2 PPI = inhibitors of human NOD2-RIPK2 interaction. CHO BLA complementation NOD2-RIPK2, CCF4 ratio. inhibition, % at 4.98 µM. 360,000 tested, 0.38% active. AID 624267; in the data active = inhibition above about 21%;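 also: 0% = vehicle only and 100% = reference blocker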
# TLR9-MyD88 inh = inhibitors of human TLR9-MyD88 binding | CHO BLA complementation TLR9-MyD88, CCF4 FRET ratio | 340,000 tested, 0.21% active | inhibition, % at 4.98 µM;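 active = inhibition above the mean over all tested compounds plus 3 SD, cut at about 21% in these data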;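 also: 0% = DMSO only wells and 100% = clavulanate BLA inhibitor control wells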
# ABHD5-PLIN5 conf = confirmation of human ABHD5-PLIN5 interaction inhibitors; shares compounds with ABHD5-PLIN5 inh; biochemical ABHD5-PLIN5 interaction, luminescence; 2,200 tested, 67% active; inhibition, % at 4 µM; AID 651612; in the data active = inhibition above about 23%;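 also: 0% = DMSO vehicle wells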
# HNF4 split-luc = HNF4 split-luciferase signal hit, counter-screen. HNF4 dimerization, luminescence, biochemical. inhibition, % at 4 µM. AID 651674. shares compounds with ABHD5-PLIN5 inh. 2,200 tested, 77% active;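 active = mean inhibition across replicate wells exceeding the computed hit threshold, cut at about 13% in these data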;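 also: light from luciferase halves that rejoin when HNF4 fusion proteins dimerize; 0% = DMSO only wells and the 100% control is not given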
# NOD2-RIPK2 conf = confirmation of human NOD2-RIPK2 interaction inhibitors; AID 624370; 1,200 tested, 70% active; inhibition, % at 4.98 µM; shares compounds with NOD2 RIPK2 PPI; CHO cells, NOD2-RIPK2 BLA complementation, CCF4 FRET;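 active = mean inhibition across replicates above a set limit taken from the earlier primary screen, cut at about 21% in these data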;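 also: 0% = DMSO-only wells and the high end = clavulanate BLA-blocked wells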
# BLA counter = hits BLA reporter in NOD2-RIPK2 inhibitor counterscreen; CHO BLA reporter, CCF4 FRET ratio; shares compounds with NOD2 RIPK2 PPI; inhibition, % at 4.98 µM; 1,200 tested, 57% active;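 active = mean inhibition above the low-control mean inhibition plus three low-control SD, cut at about 11% in these data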;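 also: 0% = DMSO only wells and 100% = clavulanate high control wells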
# Starred values were filed as active, the others as inactive; nt = no result shown. A selection: hits, their analogues and other compounds. The true share with any hit is near 1.6%.
SMILES,ABHD5-PLIN5 inh,Dynein transport,Beta2AR agonist,TLR4 MyD88 comp,NOD2 RIPK2 PPI,TLR9-MyD88 inh,ABHD5-PLIN5 conf,HNF4 split-luc,NOD2-RIPK2 conf,BLA counter
CC(=O)Oc1ccc(-c2cc3ccc(OC(C)=O)cc3oc2=O)cc1,-9,nt,7,nt,9,12,nt,nt,nt,nt
C=CCOc1ccc(C(=O)/C=C2/C(=O)Nc3ccccc32)cc1,67*,nt,-1,nt,25*,8,72*,68*,-1,-2
O=C1C(Cl)=C(NC(=O)c2ccccc2)C(=O)C(Cl)=C1NC(=O)c1ccccc1,71*,nt,56*,nt,54*,7,103*,110*,68*,37*
Cc1nc(Cn2c3ccc(NC(=S)NC4CCCCC4)cc3c(=O)n2C)cs1,1,nt,nt,nt,-3,nt,nt,nt,nt,nt
Cc1c(O)ccc2c(CN3CCOCC3)cc(=O)oc12,6,nt,7,nt,16,10,nt,nt,nt,nt
O=C(NCCCN1CCOCC1)c1cc(S(=O)(=O)N2CCCCC2)ccc1Cl,-4,nt,nt,nt,7,5,nt,nt,nt,nt
Cn1cnc([N+](=O)[O-])c1S(=O)(=O)Oc1ccc(Cl)cc1,73*,nt,14,nt,21*,2,85*,104*,47*,-1
CN(C)c1ncc(CN2CCC(C(=O)Nc3ccc(-n4cccn4)cc3)CC2)s1,-5,nt,-3,nt,-5,-8,nt,nt,nt,nt
CCNC(=O)C1(C)CCN(C(=O)C(c2ccccc2)c2ccccc2)C1 (configuration not stated),2,nt,nt,nt,-4,nt,nt,nt,nt,nt
Cc1c(Cl)sn(-c2ccc(Cl)cc2)c1=O,26*,-4.6*,49*,24,29*,4,78*,107*,89*,28*
CCNC(=O)C1(C)CCN(C(=O)c2cccc(C(F)(F)F)c2)C1 (configuration not stated),-6,nt,nt,nt,-1,nt,nt,nt,nt,nt
COc1ccccc1-c1noc(CCCC(=O)N2CCOCC2)n1,-2,-0.75,-6,nt,3,nt,nt,nt,nt,nt
COc1ccc(C(C)=O)cc1Cn1c(C)c(C(=O)NCc2ccc(C(C)C)cc2)sc1=O,3,nt,nt,nt,0,nt,nt,nt,nt,nt
CC1=C(C)/C(=N\OS(=O)(=O)c2ccc(C)cc2)C=CC1=O,61*,-3.7*,32,-4,58*,3,67*,96*,54*,4
CN1CCN(CCCN2c3ccccc3Sc3ccc(Cl)cc32)CC1,16,1.9,26,14,6,-1,nt,nt,nt,nt
O=C(C(=Cc1ccc(F)cc1)C(=O)c1ccccc1)c1ccccc1,94*,nt,nt,nt,29*,nt,97*,87*,13,-3
Cn1cnc([N+](=O)[O-])c1S(=O)(=O)Oc1cccc2ccccc12,76*,nt,21,nt,56*,15,76*,106*,55*,1
CC(C)n1c(=O)c2ccccc2n1C(=O)c1ccccc1,-6,nt,nt,nt,-1,nt,nt,nt,nt,nt
COc1ccc2oc(=O)c(-c3nnc(NCc4ccco4)s3)cc2c1,60*,0.44,5,12,21*,20,21,43*,49*,49*
N#Cc1cc(Oc2cccc3cccnc23)c(-n2nnc3ccccc32)cc1C#N,69*,-1.4,13,3,70*,19,13,50*,-11,-3
